Our source for the Activity and EC50 values is ChEMBL document CHEMBL3596101, “The Mechanism of Ca(2+) Movement in the Involvement of Baicalein-Induced Cytotoxicity in ZR-75-1 Human Breast Cancer Cells” (J Nat Prod, 2015).

In experiment [1] the test system is ZR-75-1. In words: Increase in intracellular Ca2+ level in human ZR-75-1 cells at 40 uM treated for 90 secs post PLC inhibitor U73122 and ATP addition by fura-2-AM dye-based spectrofluorophotometric analysis in presence of Ca2+ free medium. The class given is functional, cell-based. Summed up:
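Performed in Ca2+-free medium with fura-2-loaded ZR-75-1 cells. Response expressed relative to 40 μM compound alone (100%). Three experiments.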

For experiment [2], the system named is ZR-75-1. In words: Induction of apoptosis in human ZR-75-1 cells assessed as activation of caspase-9 at 20 to 40 uM preincubated for 24 hrs followed by Ca2+ chelator BAPTA-AM addition by Western immunoblot analysis. The class given is functional, cell-based. Summed up: (§1)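 Confluent ZR-75-1 cells (3 × 10^6/dish) treated with 20, 30 or 40 μM compound for 24 h. Where used, 5 μM BAPTA-AM or 5 μM NAC was added before the compound. About 50 μg lysate protein run on 10% SDS-PAGE, transferred to PVDF, probed for cleaved caspase-9/-3 and β-actin, chemiluminescence. Densitometry normalized to β-actin. Three experiments.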

Experiment [3] concerns ZR-75-1. The experiment in a line: Induction of apoptosis in human ZR-75-1 cells assessed as increase in cleaved caspase-9 level at 20 to 40 uM after 24 hrs by Western immunoblot analysis. The class given is functional, cell-based. Summed up: as §1
On the technique in general: Immunoblotting shows a protein as a band on a membrane.

For experiment [4], the system named is ZR-75-1. The experiment in a line: Induction of apoptosis in human ZR-75-1 cells assessed as early apoptotic cells at 40 uM after 24 hrs by annexin V-FITC/propidium iodide staining-based flow cytometric analysis (reference value: 6.84%). The class given is functional. In short, it runs like this:
(§2)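 ZR-75-1 cells exposed to 20–40 μM compound for 24 h, with 5 μM BAPTA-AM or NAC added first where indicated. Cells stained with Alexa Fluor 488 annexin V/PI for 15 min, at least 20000 cells analysed by flow cytometry (488 nm excitation, 530/575 nm filters). Early = annexin V+/PI−, late = annexin V+/PI+. Three independent biological replicates.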

Experiment [5] relates to ZR-75-1. The experiment in a line: Induction of cell death in human ZR-75-1 cells at 20 to 50 uM after 24 hrs by WST-1 assay in presence of antioxidant N-Acetylcysteine. Type of experiment: functional, cell-based. In short, it runs like this:
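WST-1 viability assay in ZR-75-1 cells: 5 μM NAC added, then 20–50 μM compound in NAC-containing medium for 24 h. A450 read after 30 min WST-1 incubation and expressed as % of control. Mean ± SEM of three experiments.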

Experiment [6] concerns ZR-75-1. The experiment in a line: Increase in intracellular Ca2+ level in human ZR-75-1 cells at 40 uM measured every 150 secs by fura-2-AM dye-based spectrofluorophotometric analysis in presence of Ca2+ containing medium with PKC inhibitor GF109203X. Type of experiment: functional, cell-based. Summed up:
(§3)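 In Ca2+-containing medium (2 mM CaCl2), 2-APB (30 μM) or GF109203X (2 μM) was added 1 min before 40 μM compound to fura-2-loaded ZR-75-1 cells at 25 °C. Response = net area under curve over a 150 s interval, as % of compound alone. Mean ± SEM, n=3.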

For experiment [7], the system named is ZR-75-1. The experiment in a line: Induction of reactive oxygen species production in human ZR-75-1 cells at 20 to 40 uM after 24 hrs by DCFH-DA probe-based flow cytometric analysis in presence of Ca2+ containing medium with Ca2+ chelator BAPTA-AM. Type of experiment: functional, cell-based. In short, it runs like this: (§4)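 ZR-75-1 cells treated with 20–40 μM compound for 24 h, with 5 μM BAPTA-AM added first where indicated. Cells suspended at 1 × 10^6/mL, loaded with 10 μM DCFH-DA for 30 min at 37 °C. DCF read by flow cytometry (488 nm excitation, 530/30 nm filter, 10000 cells). % H2O2-positive (M1) after subtracting the baseline without probe. Three experiments.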
(In flow cytometry, cells or beads pass a laser one at a time.)

Experiment [8] concerns ZR-75-1. The experiment in a line: Induction of apoptosis in human ZR-75-1 cells at 20 to 50 uM preincubated for 24 hrs followed by antioxidant N-Acetylcysteine and Ca2+ chelator BAPTA-AM addition by annexin V-FITC/propidium iodide staining-based flow cytometric analysis. Type of experiment: functional, cell-based.
For experiment [9], the system named is ZR-75-1. The experiment in a line: Cytotoxicity against human ZR-75-1 cells assessed as decrease in cell viability after 24 hrs by WST-1 assay. The class given is functional, cell-based. In short, it runs like this: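 WST-1 assay on ZR-75-1 cells seeded at 10000 cells/well, exposed to 0–50 μM compound for 24 h. Where used, 5 μM BAPTA-AM was given for 1 h beforehand, then cells were washed with Ca2+-containing medium. WST-1 incubation 30 min, A450 read. Viability expressed as % of compound-free control. Six wells per treatment, three separate experiments.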

The test system of experiment [10] is ZR-75-1. In words: Induction of apoptosis in human ZR-75-1 cells assessed as activation of caspase-3 at 20 to 40 uM preincubated for 24 hrs followed by antioxidant N-Acetylcysteine addition by Western immunoblot analysis. Type of experiment: functional, cell-based. In short, it runs like this:
as §1

Experiment [11] has as its system ZR-75-1. The experiment in a line: Increase in intracellular Ca2+ level in human ZR-75-1 cells treated for 25 secs by fura-2-AM dye-based spectrofluorophotometric analysis in presence of Ca2+ containing medium. Type of experiment: functional, cell-based. Summed up:
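Fura-2-loaded ZR-75-1 cells (0.5 million per 1 mL, stirred, 25 °C) in Ca2+-containing or Ca2+-free medium. Compound added at 25 s. 340/380 nm excitation, 510 nm emission at 1 s intervals, calibrated to nM. Concentration-response from baseline-subtracted area under curve (25–250 s) as % of 50 μM response in Ca2+ medium. EC50 from Hill fit. Three experiments.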

The test system of experiment [12] is ZR-75-1. In words: Induction of apoptosis in human ZR-75-1 cells assessed as activation of caspase-9 at 20 to 40 uM preincubated for 24 hrs followed by antioxidant N-Acetylcysteine addition by Western immunoblot analysis. The class given is functional, cell-based. In short, it runs like this:
as §1

In experiment [13] the test system is ZR-75-1. The experiment in a line: Induction of reactive oxygen species production in human ZR-75-1 cells after 24 hrs by DCFH-DA probe-based flow cytometric analysis. The class given is functional, cell-based. In short, it runs like this:
as §4

Experiment [14] relates to ZR-75-1. The experiment in a line: Increase in intracellular Ca2+ level in human ZR-75-1 cells at 40 uM measured every 150 secs by fura-2-AM dye-based spectrofluorophotometric analysis in presence of Ca2+ containing medium with store-operated Ca2+ channel blocker 2-APB. The class given is functional, cell-based. Summed up:
as §3

Experiment [15] relates to ZR-75-1. The experiment in a line: Induction of apoptosis in human ZR-75-1 cells assessed as early apoptotic cells at 20 uM after 24 hrs by annexin V-FITC/propidium iodide staining-based flow cytometric analysis (reference value: 6.84%). The class given is functional. Summed up: as §2
Experiment [16] has as its system ZR-75-1. In words: Increase in intracellular Ca2+ level in human ZR-75-1 cells at 40 uM measured every 150 secs by fura-2-AM dye-based spectrofluorophotometric analysis in presence of Ca2+ free medium with PKC inhibitor GF109203X. The class given is functional, cell-based. Summed up: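 In Ca2+-free medium, GF109203X (2 μM) was added 1 min before 40 μM compound to fura-2-loaded ZR-75-1 cells in a 25 °C cuvette. Response = net area under curve as % of compound alone. Three experiments.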

Experiment [17] relates to ZR-75-1. In words: Induction of reactive oxygen species production in human ZR-75-1 cells at 30 uM after 24 hrs by DCFH-DA probe-based flow cytometric analysis (reference value: 3.623%). The class given is functional. In short, it runs like this: as §4
Experiment [18] concerns ZR-75-1. In words: Induction of apoptosis in human ZR-75-1 cells assessed as activation of caspase-3 at 20 to 40 uM preincubated for 24 hrs followed by Ca2+ chelator BAPTA-AM addition by Western immunoblot analysis. Type of experiment: functional, cell-based. In short, it runs like this: as §1

pEC50: −log10 of the molar value. The source made the active and inactive calls. The rule behind the calls is not given here.

For `O=c1cc(-c2ccccc2)oc2cc(O)c(O)c(O)c12` [BAICALEIN], the outcome in [1], in experiment [2], in experiment [5], in experiment [6], in experiment [7] and in experiment [8] was inactive. The result in experiment [10], in experiment [12], in [14], in experiment [16] and in [18] was inactive. Besides, in [3], the result was Active. Moreover, the Activity in experiment [4] was 55.96%; in [9], “Dose-dependent effect”; in experiment [11], “Dose-dependent effect”; in experiment [13], “Dose-dependent effect”; in [15], 22.71%; in experiment [17], 32.663%. The negative-log EC50 (pEC50) in experiment [11] was 4.60.

Usually pEC50 stands for −log10 of the EC50, conventionally taken in molar units.
